Data taken from publication PMC9592562 (Research and Practice in Thrombosis and Haemostasis, 2022).

Tests used:
[1] = tested on: aPL pool sera / IIa‐8.0‐biot‐2x; assay: inhibition of aPL binding to IIa‐8.0‐biot‐2x ELISA; assay type: biochemical, human; details: preincubation 90 min, room temperature; 1, 10 and 100 μg/ml; n = 3–4; Figure 7A
In short: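 Pooled plasma from 11 APS patients (aPL pool sera) was preincubated for 90 min at room temperature with increasing concentrations (1, 10, 100) of monomeric peptide. It was then run in the anti-β2GP1 IgG ELISA on streptavidin-coated plates bearing the biotinylated dimeric peptide. Bound IgG was detected with anti-human secondary antibody (IRDye800CW or HRP) as fluorescence (AU) or A405. Mean ± SEM, n = 3–4.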

aPL pool = assay: custom immunoassay; assay type: binding, human; details: coated on plate (10 μg/ml); aPL pool 1/10 dilution; n = 9
[2] = tested on: aPL from pool of plasma from 11 human patients; assay: surface plasmon resonance, aPL over immobilized biotinylated peptide; assay type: binding; details: shape of stabilization curves; Figures 3C, 3D, 4E

VSRGGMRKFICPLTG [R39‐R43]
inhibition of aPL binding to IIa‐8.0‐biot‐2x, monomeric peptide [1]: failed to significantly inhibit | ability to interact with aPL compared with β2GP1 (aPL pool): same ability to interact with aPL than β2GP1

VSRGGMRKKKKPLTG [Ib‐1‐biot]
sustained interaction / stability of binding with aPL [2]: neither R39‐R43‐biot nor Ib‐1‐biot have sustained interaction with aPL
